{
  "source": "PubChem BioAssay AID651753",
  "about": "(Broad Institute, 2012)",
  "key": {"[1]": {"system": "SK-MEL-5 TRPM1-promoter luciferase, luminescence, 24 h", "test": "inhibitors of MITF-driven TRPM1 promoter activity, dose response, cell-based, SK-MEL-5, luciferase, dry powder, set 10 (AID 651753)", "in_short": "(§1)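 Times: 24 h compound exposure at 37 °C, added day after seeding / System: SK-MEL-5 melanoma cells, stable TRPM1 promoter-driven luciferase reporter / Medium: DMEM lacking phenol red, plus 10% heat-inactivated FBS / Detection: Steady-Glo luciferase luminescence after 5 min room-temperature incubation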"}, "[2]": {"test": "inhibitors of MITF-driven TRPM1 promoter activity, dose response, cell-based, SK-MEL-5, luciferase, dry powder, set 10 (AID 651753)", "conditions": "SK-MEL-5 TRPM1-promoter luciferase, luminescence, 24 h; at 35 µM (top of the series)", "in_short": "as §1"}},
  "note": "Where “and” joins values, the source holds several entries; their conditions need not be identical. Equal entries are not always repeated. Calls of active or inactive are those of the source.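 How the source made its calls: active means falling-signal curve whose AC50 is no more than twice the top valid dose; inconclusive means flat fit with moderate inhibition, or poor fit; inactive means the rest.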",
  "data": [
    {"smiles": "O=C1C=C(Nc2ccccc2)C(=O)c2ccccc21", "values": [
      {"measurement": "AC50", "setting": "[1]", "result": 3.89, "unit": "µM"}
    ]},
    {"smiles": "CCN1CCN(C2=C(Nc3ccc(F)cc3F)C(=O)c3ccccc3C2=O)CC1", "values": [
      {"measurement": "AC50", "setting": "[1]", "result": 11.4, "unit": "µM"}
    ]},
    {"smiles": "CC(C)N1CCN(C2=C(Nc3ccc(F)cc3)C(=O)c3ccccc3C2=O)CC1", "values": [
      {"measurement": "AC50", "setting": "[1]", "result": 29.2, "unit": "µM"}
    ]},
    {"smiles": "O=C1C(Nc2cccc(Cl)c2)=C(N2CCCC2)C(=O)c2ccccc21", "values": [
      {"measurement": "AC50", "setting": "[1]", "result": "> 70 µM (inactive)"}
    ]},
    {"smiles": "NC1=CC(=O)c2ccccc2C1=O", "values": [
      {"measurement": "AC50", "setting": "[1]", "result": 1.39, "unit": "µM"}
    ]},
    {"smiles": "COC1=C(NS(=O)(=O)c2ccccc2)C(=O)c2ccccc2C1=O", "values": [
      {"measurement": "AC50", "setting": "[1]", "result": 8.13, "unit": "µM"}
    ]},
    {"smiles": "O=C1C(Nc2ccc(F)cc2)=C(N2CCCCC2)C(=O)c2ccccc21", "values": [
      {"measurement": "AC50", "setting": "[1]", "result": 18.5, "unit": "µM"}
    ]},
    {"smiles": "CN1CCN(C2=C(Nc3ccc(F)cc3F)C(=O)c3ccccc3C2=O)CC1", "values": [
      {"measurement": "AC50", "setting": "[1]", "result": 13.1, "unit": "µM"}
    ]},
    {"smiles": "O=C(NC1=C(N2CCN(c3ccccc3)CC2)C(=O)c2ccccc2C1=O)c1ccccc1", "values": [
      {"measurement": "AC50", "setting": "[1]", "result": "> 70 µM (inactive)"}
    ]},
    {"smiles": "Cc1ccc(NC2=CC(=O)c3ccccc3C2=O)cc1", "values": [
      {"measurement": "activity change, negative = inhibition", "setting": "[2]", "result": "76.9% (inactive)"},
      {"measurement": "AC50", "setting": "[1]", "result": 3.13, "unit": "µM"}
    ]},
    {"smiles": "O=C1C(Nc2ccc(Cl)cc2)=C(N2CCCC2)C(=O)c2ccccc21", "values": [
      {"measurement": "AC50", "setting": "[1]", "result": "> 70 µM (inactive)"}
    ]},
    {"smiles": "O=C1C=C(Nc2ccc([N+](=O)[O-])c(C(F)(F)F)c2)C(=O)c2ccccc21", "values": [
      {"measurement": "AC50", "setting": "[1]", "result": 0.718, "unit": "µM"}
    ]},
    {"smiles": "CC(C)N1CCN(C2=C(Nc3ccc(F)cc3F)C(=O)c3ccccc3C2=O)CC1", "values": [
      {"measurement": "AC50", "setting": "[1]", "result": 12.6, "unit": "µM"}
    ]},
    {"smiles": "COc1ccc(NC2=C(N3CCCCC3)C(=O)c3ccccc3C2=O)cc1", "values": [
      {"measurement": "AC50", "setting": "[1]", "result": 17.2, "unit": "µM"}
    ]},
    {"smiles": "O=C1C(Nc2ccc(Br)cc2)=C(N2CCCCC2)C(=O)c2ccccc21", "values": [
      {"measurement": "AC50", "setting": "[1]", "result": 19.2, "unit": "µM"}
    ]},
    {"smiles": "NS(=O)(=O)c1ccc(NC2=CC(=O)c3ccccc3C2=O)cc1", "values": [
      {"measurement": "AC50", "setting": "[1]", "result": "0.651 µM and 0.229 µM"}
    ]}
  ]
}
